Laboratory results taken from ChEMBL document CHEMBL3580577, “Fragment-based exploration of binding site flexibility in Mycobacterium tuberculosis BioA” (J Med Chem, 2015).

Key:
[1] = system: Mycobacterium tuberculosis; experiment: Inhibition of Mycobacterium tuberculosis N-terminal His-tagged BioA assessed as temperature of denaturation shift by […]
Outline: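 Differential scanning fluorimetry with 0.05 mg/mL holo BioA in 25 mM HEPES pH 7.5, 50 mM NaCl, 5× SYPRO Orange, and 5 mM fragment from 200 mM DMSO stock. Heated 55–100 °C in 0.5 °C steps with 60 s dwell. Tm taken at the first-derivative peak; the shift is against the mean of DMSO-only controls on the same plate. Four replicates, mean with standard error.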

[2] = Inhibition of Mycobacterium tuberculosis N-terminal His-tagged BioA assessed as dissociation constant by isothermal titration calorimetry
Outline: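 Isothermal titration calorimetry at 25 °C in 25 mM HEPES pH 7.5, 50 mM NaCl, with 100 µM PLP-saturated His-tagged BioA (E. coli-expressed) in the cell. Ligand at 1.0, 1.5 or 2.0 mM, DMSO matched, given as 2 µL injections 150 s apart with stirring at 750 rpm. First injection discarded; heats of dilution corrected. KD = 1/KA from curve fit, averaged over three replicates.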

[3] = system: Mycobacterium tuberculosis; experiment: Antimycobacterial activity against Mycobacterium tuberculosis H37Rv assessed as growth inhibition after 9 days by Whole cell growth assay; type: functional, organism-based; settings: 216 h
Outline: (§1)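 Virulent H37Rv wild type pregrown in Sauton's medium with 1000 nM biotin to OD580 1.0–1.2, washed twice in biotin-free Sauton's medium, and seeded at OD580 0.03 in biotin-free medium or with 1000 nM biotin added. Compounds were tested at 2-fold dilutions, 1000 to 3.9 µM final, against no-compound controls. OD read after nine days at 37 °C, in triplicate; MIC calculated.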

[4] = system: Mycobacterium tuberculosis; experiment: Antimycobacterial activity against Mycobacterium tuberculosis BioA-UE strain assessed as growth inhibition after 9 days by Whole cell growth assay in presence of 1000 nM biotin; type: functional, organism-based; settings: 216 h
Outline: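 Mtb BioA-underexpressing strain pregrown in Sauton's medium with 1000 nM biotin to OD580 1.0–1.2, washed twice in biotin-free Sauton's medium, and seeded at OD580 0.03 in medium with 1000 nM biotin plus 200 ng/mL anhydrotetracycline. Compounds were tested at 2-fold serial dilutions, 1000 to 3.9 µM final, against no-compound controls. OD read after nine days at 37 °C, in triplicate; MIC calculated from growth.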

[5] = system: Mycobacterium tuberculosis; experiment: Antimycobacterial activity against Mycobacterium tuberculosis H37Rv assessed as growth inhibition after 9 days by Whole cell growth assay in presence of 1000 nM biotin; type: functional, organism-based; settings: 216 h; outline: as §1
[6] = Inhibition of Mycobacterium tuberculosis H37Rv N-terminal His-tagged BioA using KAPA substrate by in vitro biochemical assay

| Structure (SMILES) | ΔTm [1] [°C] | Kd [2] [µM] | IC50 [3] [µM] | IC50 [4] [µM] | IC50 [5] [µM] | IC50 [6] [µM] |
| --- | --- | --- | --- | --- | --- | --- |
| NCc1nc2ccccc2s1 | -6.5 | 30.3 | 250 | 368 | 304 | – |
| NC(=O)c1ccc(-n2ccnc2)cc1 | 4.1 | 15 | > 1000 | > 1000 | > 1000 | – |
| O=C(c1ccccc1)C1CCNCC1 | 3.6 | 41.8 | 340 | 260 | 357 | – |
| O=c1cc(-c2ccccc2F)[nH]c2cc3c(cc12)OCO3 | – | – | – | – | – | 0.44 |
| CC(=O)Nc1ccc2c(c1)C=CC2=O | 3.6 | 21.7 | > 1000 | > 1000 | > 1000 | – |
| CNCc1ccc(Cn2cccn2)cc1 | 5.3 | 11.7 | > 1000 | > 1000 | > 1000 | – |
| NC(=O)c1ccc(-c2ccccn2)s1 | 6.3 | 6.9 | 249 | 39.2 | > 1000 | – |
| NCc1ccc(Cn2cc(Cl)cn2)cc1 | -11.9 | 6.8 | – | – | – | – |
